Results: ChEMBL document CHEMBL1127858, “Synthesis and evaluation of the anti-HIV activity of aza and deaza analogues of isoddA and their phosphates as prodrugs” (J Med Chem, 1994)

How the values were obtained:
MT4 [1] = experiment: Concentration required to reduce the viability of mock-infected MT-4 cells by 50% (4 days); type: functional; details: Homo sapiens, MT4, 96 h
Procedure, shortened: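 Mock-infected MT-4 cells (1 × 10⁴ per well) in RPMI with 10% FCS, exposed to a range of compound concentrations and incubated 4 days at 37 °C. Viable cells counted by MTT. CC50 is the dose cutting viability by 50%. Mean of three independent experiments. Cultures were checked periodically for mycoplasma.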

MT4 [2] = experiment: Effective concentration required to achieve 50% protection of MT-4 cells against cytopathic effect of HIV-1 (4 days); type: functional, cell-based; details: Homo sapiens, MT4, 96 h
Procedure, shortened: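 MT-4 cells (1 × 10⁴ per well, RPMI with 10% FCS) with various compound concentrations, infected with 100 CCID50 of HIV-1 IIIB from persistently infected H9/IIIB supernatant. After 4 days at 37 °C, viable cells read by MTT. EC50 is the dose giving 50% protection from virus cytopathicity. Mean of three independent experiments. Cytotoxicity run in parallel.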

MT4 [3] = experiment: Effective concentration required to achieve 50% protection of MT-4 cells against cytopathic effect of HIV-2 (8 days); type: functional, cell-based; details: Homo sapiens, MT4, 192 h
Procedure, shortened: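 MT-4 cells (1 × 10⁴ per well, RPMI with 10% FCS) with various compound concentrations, infected with 100 CCID50 of HIV-2 CBL 20 from persistently infected CEM supernatant. Viable cells read by MTT. EC50 is the dose giving 50% protection from virus cytopathicity. Mean of three independent experiments.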

[4] = Ratio of CC50 value that of EC50 value(HIV-2); type: functional
Procedure, shortened: (§1)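 Selectivity index as the CC50/EC50 ratio. CC50 comes from mock-infected MT-4 viability by MTT. EC50 comes from MTT-measured protection of MT-4 cells infected with 100 CCID50 of HIV-1 IIIB or HIV-2 CBL 20. Data are means of three experiments.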

[5] = Ratio of CC50 value that of EC50 value(HIV-1); type: functional; procedure, shortened: as §1

**Q.** For `Nc1nccc2c1nnn2C1COC(COP(=O)(OCC(Cl)(Cl)Cl)OCC(Cl)(Cl)Cl)C1` (configuration not stated), which CC50 (MT4 [1]) is on record?
**A.** > 173 µM

**Q.** And the EC50 (MT4 [2])?
**A.** > 173 µM

**Q.** What about the EC50 (MT4 [3]) of the same molecule?
**A.** > 173 µM

**Q.** Which CC50 (MT4 [1]) does the source give for `Nc1nccc2c1nnn2C1COC(CO)C1` (configuration not stated) here?
**A.** > 425 µM

**Q.** And the EC50 (MT4 [2])?
**A.** > 425 µM

**Q.** What about the EC50 (MT4 [3]) of the same molecule?
**A.** > 425 µM

**Q.** With `Nc1ccnc2c1nnn2C1COC(COP(=O)(OCC(Cl)(Cl)Cl)OCC(Cl)(Cl)Cl)C1` (configuration not stated) as the molecule, how does the CC50 (MT4 [1]) read?
**A.** > 100 µM

**Q.** What about the EC50 (MT4 [2]) of the same molecule?
**A.** > 100 µM

**Q.** What about the EC50 (MT4 [3]) of the same molecule?
**A.** > 100 µM

**Q.** Which results are given for `COC(=O)C(C)NP(=O)(OCC1CC(n2nnc3c(N)ncnc32)CO1)Oc1ccccc1` (configuration not stated)?
**A.** Ratio [4]: 1.4; Ratio [5]: 8.5; CC50 (MT4 [1]): 146 µM; EC50 (MT4 [2]): 17 µM; EC50 (MT4 [3]): 105 µM

**Q.** Which results are given for `Nc1ccnc2c1ncn2C1COC(CO)C1` (configuration not stated)?
**A.** CC50 (MT4 [1]): > 425 µM; EC50 (MT4 [2]): > 425 µM; EC50 (MT4 [3]): > 425 µM

**Q.** With `Nc1ncnc2c1ncn2[C@H]1CO[C@@H](CO)C1` as the molecule, how does the Ratio [4] read?
**A.** > 13

**Q.** And the Ratio [5]?
**A.** > 20

**Q.** What about the CC50 (MT4 [1]) of the same molecule?
**A.** > 425 µM

**Q.** What about the EC50 (MT4 [2]) of the same molecule?
**A.** 21 µM

**Q.** What about the EC50 (MT4 [3]) of the same molecule?
**A.** 32 µM

**Q.** For `Nc1ncnc2c1nnn2C1COC(COP(=O)(OCC(Cl)(Cl)Cl)OCC(Cl)(Cl)Cl)C1` (configuration not stated), which CC50 (MT4 [1]) is on record?
**A.** 92 µM

**Q.** What about the EC50 (MT4 [2]) of the same molecule?
**A.** > 92 µM

**Q.** And the EC50 (MT4 [3])?
**A.** > 92 µM

**Q.** Which CC50 (MT4 [1]) does the source give for `Nc1ncnc2c1nnn2C1COC(CO)C1` (configuration not stated) here?
**A.** > 425 µM

**Q.** And the EC50 (MT4 [2])?
**A.** > 425 µM

**Q.** And the EC50 (MT4 [3])?
**A.** > 425 µM

**Q.** Which Ratio [5] does the source give for `Nc1ncnc2c1ncn2C1COC(COP(=O)(OCC(Cl)(Cl)Cl)OCC(Cl)(Cl)Cl)C1` (configuration not stated) here?
**A.** > 2

**Q.** What about the CC50 (MT4 [1]) of the same molecule?
**A.** ≥ 173 µM

**Q.** And the EC50 (MT4 [2])?
**A.** 87 µM

**Q.** And the EC50 (MT4 [3])?
**A.** > 173 µM

**Q.** For `O=c1[nH]cnc2c1ncn2[C@H]1CC[C@@H](CO)O1` [DIDANOSINE], which Ratio [4] is on record?
**A.** > 38

**Q.** What about the Ratio [5] of the same molecule?
**A.** > 42

**Q.** What about the CC50 (MT4 [1]) of the same molecule?
**A.** > 425 µM

**Q.** And the EC50 (MT4 [2])?
**A.** 10 µM

**Q.** And the EC50 (MT4 [3])?
**A.** 11 µM

**Q.** With `COC(=O)C(C)NP(=O)(OCC1CC(n2cnc3c(N)ncnc32)CO1)Oc1ccccc1` (configuration not stated) as the molecule, how does the Ratio [4] read?
**A.** 65

**Q.** And the Ratio [5]?
**A.** 48

**Q.** What about the CC50 (MT4 [1]) of the same molecule?
**A.** 2.9 µM

**Q.** What about the EC50 (MT4 [2]) of the same molecule?
**A.** 0.06 µM

**Q.** And the EC50 (MT4 [3])?
**A.** 0.04 µM

**Q.** For `Cc1cn([C@H]2C[C@H](N=[N+]=[N-])[C@@H](CO)O2)c(=O)[nH]c1=O` [ZIDOVUDINE], which CC50 (MT4 [1]) is on record?
**A.** > 80 µM

**Q.** And the EC50 (MT4 [2])?
**A.** 0.01 µM

**Q.** What about the EC50 (MT4 [3]) of the same molecule?
**A.** 0.04 µM

**Q.** Which CC50 (MT4 [1]) does the source give for `Nc1nccc2c1ncn2C1COC(CO)C1` (configuration not stated) here?
**A.** > 425 µM

**Q.** And the EC50 (MT4 [2])?
**A.** > 425 µM

**Q.** And the EC50 (MT4 [3])?
**A.** > 425 µM

**Q.** For `Nc1ccnc2c1nnn2C1COC(CO)C1` (configuration not stated), which CC50 (MT4 [1]) is on record?
**A.** > 425 µM

**Q.** What about the EC50 (MT4 [2]) of the same molecule?
**A.** > 425 µM

**Q.** What about the EC50 (MT4 [3]) of the same molecule?
**A.** > 425 µM

**Q.** Which results are given for `Nc1nccc2c1ncn2C1COC(COP(=O)(OCC(Cl)(Cl)Cl)OCC(Cl)(Cl)Cl)C1` (configuration not stated)?
**A.** CC50 (MT4 [1]): 34 µM; EC50 (MT4 [2]): > 34 µM; EC50 (MT4 [3]): > 34 µM

**Q.** Which CC50 (MT4 [1]) does the source give for `Nc1ccnc2c1ncn2C1COC(COP(=O)(OCC(Cl)(Cl)Cl)OCC(Cl)(Cl)Cl)C1` (configuration not stated) here?
**A.** > 100 µM

**Q.** What about the EC50 (MT4 [2]) of the same molecule?
**A.** > 100 µM

**Q.** What about the EC50 (MT4 [3]) of the same molecule?
**A.** > 100 µM
